# The source made the active and inactive calls. The calls are words filed in the database; no cut-off is given here.
# How the values were obtained:
# [1] = target: T1, DNA topoisomerase 2-alpha (Homo sapiens, UniProt P11388); test: Inhibition of DNA topoisomerase 2alpha-mediated pBR322 DNA cleavage at 100 uM by SDS-PAGE
# How it was run: (§1)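 Topoisomerase IIα (150 ng) with 80 ng pBR322 and 0.5 mM ATP in pH 8.0 Tris/KCl/NaCl/MgCl2/glycerol buffer. Drug added last from DMSO. Incubated 10 min at 37°C, quenched with SDS/EDTA, then proteinase K 30 min at 55°C. Linear DNA resolved on a 1.2% agarose ethidium bromide gel against a HindIII-linearised pBR322 marker.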
# [2] = target: T1, DNA topoisomerase 2-alpha; settings: 50 uM
# [3] = target: T1, DNA topoisomerase 2-alpha; test: Inhibition of DNA topoisomerase 2alpha-mediated pBR322 DNA cleavage at 20 uM by SDS-PAGE
# [4] = target: T1, DNA topoisomerase 2-alpha; settings: K562, 50 uM
# K562 = test: Cytotoxicity against human K562 cells after 72 hrs by MTS assay; format: functional, cell-based; settings: K562, 72 h
# How it was run: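 K562 cells in αMEM with 10% fetal calf serum, 37°C, 5% CO2. Exponentially growing cells seeded at 6000/well. Compound added from DMSO stock (final DMSO 0.5% v/v), continuous exposure for 72 h. MTS added for a further 3 h and absorbance read. Three replicates per concentration. IC50 from a four-parameter logistic fit.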
# [5] = target: T1, DNA topoisomerase 2-alpha; settings: K562, 25 uM
# [6] = target: T1, DNA topoisomerase 2-alpha; test: Inhibition of DNA topoisomerase 2alpha-mediated pBR322 DNA cleavage at 50 uM by SDS-PAGE; how it was run: as §1
# [7] = target: T1, DNA topoisomerase 2-alpha; test: Inhibition of DNA topoisomerase 2alpha in human K-VP.5 cells assessed as decrease in protein-DNA covalent complex formation at 80 uM by scintillation counting; format: cell-based
# How it was run: (§2)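 K562 or K/VP.5 cells prelabelled 24 h with [3H]thymidine and [14C]leucine. Cells held at 1.5×10^6/ml in HEPES-buffered saline-glucose pH 7.4 and exposed to compound for 60 min at 37°C in the dark. Protein-DNA complexes precipitated with SDS/KCl after lysis and DNA shearing, and counted by scintillation. 3H normalised to 14C protein.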
# [8] = target: T1, DNA topoisomerase 2-alpha; test: Ratio of etoposide IC50 to IC50 for drug against human DNA topoisomerase 2alpha-mediated decatenation of kinetoplast plasmid DNA by fluorescent plate reader
# [9] = target: T1, DNA topoisomerase 2-alpha; test: Inhibition of DNA topoisomerase 2alpha in human K562 cells assessed as protein-DNA covalent complex formation at 80 uM by scintillation counting; format: cell-based; how it was run: as §2
# [10] = target: T1, DNA topoisomerase 2-alpha; test: Inhibition of DNA topoisomerase 2alpha in human K562 cells assessed as protein-DNA covalent complex formation under UV irradiation by scintillation counting; format: cell-based
# How it was run: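 Radiolabelled K562 cells (1.5×10^6/ml, pH 7.4 buffer) given compound (2.5–20 μM), then irradiated or not at 365 nm for 5 min from 16 mm. Incubated 60 min at 37°C in the dark. SDS/KCl-precipitated protein-DNA complexes measured by scintillation, with 3H normalised to 14C. Nine experiments on different days. Paired t-tests of UV versus no UV at each concentration.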
# T1 sequence (P11388 whole entry): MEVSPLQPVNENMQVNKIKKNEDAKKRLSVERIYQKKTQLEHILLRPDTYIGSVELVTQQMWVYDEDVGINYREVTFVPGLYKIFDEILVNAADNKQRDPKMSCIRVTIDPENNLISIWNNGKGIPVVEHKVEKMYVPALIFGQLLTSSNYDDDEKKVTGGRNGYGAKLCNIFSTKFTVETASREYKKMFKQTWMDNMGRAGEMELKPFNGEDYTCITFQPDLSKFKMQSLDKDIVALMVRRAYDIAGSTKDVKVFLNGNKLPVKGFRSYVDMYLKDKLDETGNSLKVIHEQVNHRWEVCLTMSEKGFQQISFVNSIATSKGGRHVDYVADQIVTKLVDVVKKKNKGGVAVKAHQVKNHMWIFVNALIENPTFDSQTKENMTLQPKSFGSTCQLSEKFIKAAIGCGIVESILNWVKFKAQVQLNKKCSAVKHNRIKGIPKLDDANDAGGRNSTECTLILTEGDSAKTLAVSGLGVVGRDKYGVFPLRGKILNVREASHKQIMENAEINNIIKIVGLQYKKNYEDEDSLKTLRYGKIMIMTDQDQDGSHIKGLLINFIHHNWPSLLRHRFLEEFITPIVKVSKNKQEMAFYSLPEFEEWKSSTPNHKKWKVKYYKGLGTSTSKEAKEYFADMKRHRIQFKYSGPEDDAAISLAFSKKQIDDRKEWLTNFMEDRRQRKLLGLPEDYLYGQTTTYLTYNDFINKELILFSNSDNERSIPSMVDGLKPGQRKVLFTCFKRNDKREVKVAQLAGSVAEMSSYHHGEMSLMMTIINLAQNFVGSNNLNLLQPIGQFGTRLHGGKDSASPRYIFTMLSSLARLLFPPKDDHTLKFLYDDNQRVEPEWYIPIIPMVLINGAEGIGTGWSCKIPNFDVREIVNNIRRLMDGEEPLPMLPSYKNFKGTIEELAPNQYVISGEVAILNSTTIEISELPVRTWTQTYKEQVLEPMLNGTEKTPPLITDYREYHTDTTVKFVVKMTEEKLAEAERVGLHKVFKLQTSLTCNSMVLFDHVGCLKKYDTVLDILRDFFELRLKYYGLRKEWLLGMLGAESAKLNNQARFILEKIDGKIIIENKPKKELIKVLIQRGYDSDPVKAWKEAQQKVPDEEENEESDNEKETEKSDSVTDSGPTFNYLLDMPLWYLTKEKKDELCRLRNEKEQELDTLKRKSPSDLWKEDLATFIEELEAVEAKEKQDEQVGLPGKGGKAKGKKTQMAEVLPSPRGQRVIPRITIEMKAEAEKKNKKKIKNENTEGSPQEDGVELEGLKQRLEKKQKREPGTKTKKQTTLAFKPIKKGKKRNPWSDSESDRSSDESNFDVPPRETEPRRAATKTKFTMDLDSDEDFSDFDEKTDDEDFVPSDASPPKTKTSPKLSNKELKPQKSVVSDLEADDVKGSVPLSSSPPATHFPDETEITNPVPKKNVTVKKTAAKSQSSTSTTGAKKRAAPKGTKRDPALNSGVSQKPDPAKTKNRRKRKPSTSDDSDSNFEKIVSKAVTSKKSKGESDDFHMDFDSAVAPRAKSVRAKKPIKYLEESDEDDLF
Structure (SMILES),inhibition [1],inhibition [2],inhibition [3],inhibition [4],IC50 (K562) [nM],inhibition [5],inhibition [6],inhibition [7],Ratio IC50 [8],inhibition [9],inhibition [10]
COc1cc([C@@H]2c3cc4c(cc3[C@@H](O[C@@H]3O[C@@H]5CO[C@@H](C)O[C@H]5[C@H](O)[C@H]3O)[C@H]3COC(=O)[C@H]23)OCO4)cc(OC)c1O [ETOPOSIDE],Active,Active,inactive,Active,420,inactive,–,–,–,–,–
CC[C@@]1(O)C(=O)OCc2c1cc1n(c2=O)Cc2cc3ccccc3nc2-1,–,–,–,–,–,–,40%,–,–,–,–
COc1cc([C@@H]2c3cc4c(cc3[C@@H](NC(=O)c3ccc(C5(C(F)(F)F)N=N5)cc3)[C@H]3COC(=O)[C@H]23)OCO4)cc(OC)c1O [DIAZIRINE],Active,–,inactive,–,–,–,Active,Active,2,Active,Dose-dependent effect
